SMILES strings stand for the structures. In all, about 200,000 compounds went through this assay and about 2,000 (1%) were called active. The list comes from a sample in which actives are over-represented; it also holds similar structures and randomly drawn compounds. A number with no mark means an inactive call.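 The calls were made as follows: active = inhibition above the campaign mean inhibition of all tested compounds plus 3 SD (cut at about 20% in these data); inactive = the rest.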

What is called inhibition is the drop in the measured response relative to a control, in per cent.

Sequence of Neuropeptide Y receptor type 1 (Homo sapiens) (P25929 whole entry, looked up): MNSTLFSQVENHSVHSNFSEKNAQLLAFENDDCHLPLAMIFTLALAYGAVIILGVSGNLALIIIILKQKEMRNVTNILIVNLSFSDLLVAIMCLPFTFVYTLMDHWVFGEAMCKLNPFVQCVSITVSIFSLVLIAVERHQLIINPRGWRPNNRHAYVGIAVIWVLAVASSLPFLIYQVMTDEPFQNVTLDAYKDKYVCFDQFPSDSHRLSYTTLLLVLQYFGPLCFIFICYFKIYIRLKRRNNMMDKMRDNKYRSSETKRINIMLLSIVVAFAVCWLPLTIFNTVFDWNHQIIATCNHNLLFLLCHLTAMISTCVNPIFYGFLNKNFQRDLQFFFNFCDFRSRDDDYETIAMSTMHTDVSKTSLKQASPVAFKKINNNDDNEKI

The target of this assay is Neuropeptide Y receptor type 1 (Homo sapiens) (UniProt P25929). Put plainly: blockers of human neuropeptide Y Y1 receptor – cell-based, primary screen (AID 1040).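 Also: 0% = DMSO wells given NPY plus isoproterenol and 100% = isoproterenol alone without NPY.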 To be noted: HEK293-CNG Y1 cells, membrane potential fluorescence; at 3.6 µM; hits give high values; NPY at EC95, then isoproterenol. An outline of the steps:
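Material: Y1- and CNG-channel-expressing HEK293 cells / Probe or stimulus: NPY 25 nM then isoproterenol 1 µM plus Ro 20-1724 25 µM / Doses: 3.6 µM single dose, DMSO 0.4% / Schedule: compound incubation 1 h at room temperature, readout 45 min post-stimulation / Signal: membrane potential fluorescence / Benchmarks: isoproterenol-only wells as full block versus NPY-plus-isoproterenol wells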
On to `Cc1cc(C)c2[nH]c(=O)c(CN(Cc3ccccc3)C(=S)NCCCN(C)C)cc2c1`, for which the inhibition was 25.1% (active).

As to `Cc1c(NC(=S)NC(=O)CCc2ccccc2)c(=O)n(-c2ccccc2)n1C`, the inhibition was 4.67%.

`CC1CCN(S(=O)(=O)c2ccc3ncn(CC(=O)N(C)C4CCCCC4)c(=O)c3c2)CC1`: the inhibition is 4.79%.

Take `Cc1ccc(-n2nc3c(c2NC(=O)CCC2CCCCC2)CS(=O)C3)cc1` (stereo not given): the inhibition is 8.28%.

`COc1ccc(CN(C)C(=S)Nc2ccc(Cl)cc2Cl)cc1`: the inhibition was 3.26%.

On to `COc1cc(OC)c(NC(=O)c2ccc(Br)o2)cc1Cl`, for which the inhibition is 0%.

As to `COC(=O)C1C(=O)NCC1c1ccc(C)cc1` (stereo not given), the inhibition is -2.75%.

`CCSC1=NCCN1S(=O)(=O)c1ccc(F)cc1`: the inhibition is -1.87%.

`O=C(CCc1nnc(CCCCc2ccccc2)o1)NC(c1cccnc1)C(F)(F)F` (stereo not given): the inhibition is 3.83%.

For the compound `NC(N)=N/N=C/c1ccc(Cl)c([N+](=O)[O-])c1`, the inhibition is 3.89%.

`CC1(C)OC(=O)C(=CNC(CO)C(=O)O)C(=O)O1` (stereo not given): the inhibition is 0.88%.

For the compound `CCOC(=O)N1CCN(S(=O)(=O)c2ccc(C(=O)Nc3ccc(F)cc3F)cc2)CC1`, the inhibition was 30.3% (active).

Take `OCC1(CCc2ccccc2)CCN(Cc2ccc3nsnc3c2)CC1`: the inhibition was 22.8% (active).

Consider `Cc1ccc(OCCCn2c(=O)oc3ccccc32)cc1`, for which the inhibition was 8.49%.

On to `CN(C)CCNC(=O)Cc1ccc([N+](=O)[O-])cc1`, for which the inhibition is -2.56%.

Take `CSc1ccc(S(=O)(=O)NC2CCCCC2)cc1`: the inhibition was -0.27%.

Take `COc1ccc(C)c(Cn2c(-c3nonc3N)nc3ccccc32)c1`: the inhibition was 20.2% (active).

Take `COc1ccc(C(C[N+](=O)[O-])n2nc(C)cc2C)cc1` (stereo not given): the inhibition is -2.49%.

As to `O=C(CC1SCCNC1=O)Nc1ccc(Cl)cc1` (stereo not given), the inhibition is 6.74%.

Take `Cc1nn(CC(=O)Nc2ccc(C#N)cc2)c(C)c1[N+](=O)[O-]`: the inhibition is -0.39%.

On to `c1ccc(-c2nnc(N3CCOCC3)c3ccccc23)cc1`, for which the inhibition is -0.9%.

As for `CC(=O)N1CCN(CC(=O)Nc2ccc(SC(F)F)cc2)CC1`, the inhibition was 4.16%.

Turning to `O=C(O)CSc1nccc2ccccc12`, the inhibition is 21.7% (active).

Turning to `CN1CCNC(=O)C1CC(=O)NCCC1=CCCCC1` (stereo not given), the inhibition was 1.21%.

Regarding `CCOC(=O)C1CCCN(C(=O)COc2ccc(N(C)S(=O)(=O)c3ccc(C)cc3)cc2)C1` (stereo not given), the inhibition is 2%.

In the case of `COc1cc(SC)ccc1C(=O)Nc1cc(C)ccn1`, the inhibition was 4.33%.

`Cc1cc(SCC(=O)c2ccccc2)nc(SCC(=O)c2ccccc2)n1`: the inhibition is 18.3%.

As for `Cc1cc(C)c(NC(=O)C[N+](C)(C)CC(O)COc2cccc3ccccc23)c(C)c1` (stereo not given), the inhibition was -12.8%.

As to `Cc1cc(C)c(OCCN2CC(C)OC(C)C2)c(Br)c1` (stereo not given), the inhibition was 9.03%.

As for `CCN(CC)S(=O)(=O)c1ccc(Cl)c(NC(=O)c2ccncc2)c1`, the inhibition is 1.54%.

For `CCOC(=O)N1CCN(C(=O)c2cnc3n(c2=O)CCS3)CC1`, the inhibition was -1.03%.

Take `O=C(O)CCC(=O)Nc1nc2ccc([N+](=O)[O-])cc2s1`: the inhibition was -1.24%.

Regarding `COc1ccc(-c2oc3ncn(Cc4ccco4)c(=N)c3c2-c2ccc(OC)cc2)cc1`, the inhibition was 31.4% (active).

For `CCCc1ccc(OCC(=O)NNC(=S)NC(=O)c2ccco2)cc1`, the inhibition is 10.6%.

Take `COc1ccc(-n2nc(C(=O)Nc3cc(OC)c(OC)c(OC)c3)c3ccccc3c2=O)c(OC)c1`: the inhibition was 1.85%.

Regarding `O=C(NCc1ccco1)c1ccc(NS(=O)(=O)c2cccc([N+](=O)[O-])c2)cc1`, the inhibition is -0.88%.

Consider `C/C(=N\NC(=S)NCc1ccccc1)C1CCCCC1`, for which the inhibition is 3.71%.

Turning to `CCS(=O)(=O)n1nc(-c2ccc(OC)cc2)nc1SC`, the inhibition is 3.74%.

Consider `Cc1nc2cc(NC(=O)NC3CC3)ccc2n1C`, for which the inhibition was -0.07%.

For the compound `COC(=O)c1c(NC(=O)COC(=O)[C@@H](NS(=O)(=O)c2ccccc2)C(C)C)sc2c1CCC2`, the inhibition is 10.2%.

For the compound `Cc1ccccc1NC(=O)NC1(C(=O)N2CCCC2)CCCCC1`, the inhibition is 0.5%.

Take `COc1ccc(OC)c(NC(=O)CN(Cc2ccc(Cl)cc2)S(C)(=O)=O)c1`: the inhibition is -0.76%.

As to `CCCC(=O)Nc1nc2ccc(NC(=O)c3c(F)c(F)c(OC)c(F)c3F)cc2s1`, the inhibition is 33.9% (active).

For the compound `C=CCn1c(CNC(=O)c2ccco2)nnc1SCC(=O)c1ccc(OC)cc1`, the inhibition was 0.4%.

Consider `COC(=O)C1=C(Nc2ccc(C)cc2)C=C(C)C(C(=O)OC)C1c1ccc(F)cc1` (stereo not given), for which the inhibition was 32.6% (active).

With `O=C(Nc1ccncc1)c1cc2ccccc2o1`, the inhibition is -5.2%.

For the compound `O=C(COC(=O)C1CC2C=CC1C2)Nc1ccccc1` (stereo not given), the inhibition is -2.39%.

For the compound `O=C(NNC1=C(C(=O)C(F)(F)F)CCC1)c1ccncc1`, the inhibition is 0.61%.

Take `OCCNCc1cccc(OCc2ccccc2Cl)c1`: the inhibition is 11.2%.

Take `Cc1ccc(CNC(=O)C2CCCN(S(C)(=O)=O)C2)cc1` (stereo not given): the inhibition was 0.15%.

In the case of `COc1ccc(C(=O)Nc2ccc(F)cc2F)cc1`, the inhibition is 6.11%.

Consider `Cc1ccc(O)c(CCc2ccccc2)n1`, for which the inhibition is 1.07%.

For the compound `COc1ccc(C(=O)O/N=C(\N)Cc2ccc(Cl)cc2Cl)cc1OC`, the inhibition is -3.58%.

On to `CCn1cc(C(=O)NCc2ccc3c(c2)OCO3)c2cc(OC)c(OC)cc2c1=O`, for which the inhibition is 1.79%.

Take `Cc1c(Cl)c([N+](=O)[O-])nn1CC(=O)NCC1CCCO1` (stereo not given): the inhibition was -5.55%.

For the compound `CCOC(=O)/C(=N\Nc1ccccc1Cl)N(C)C1CCS(=O)(=O)C1` (stereo not given), the inhibition was -1.74%.

On to `COc1ccc(C)cc1-n1nnnc1SCc1nc2ccccc2c(=O)[nH]1`, for which the inhibition was -0.32%.

Regarding `CCc1ccc(OCC(=O)OCC(=O)c2c(N)n(C)c(=O)n(C)c2=O)cc1`, the inhibition is -0.61%.

As for `O=C(OCc1cc(Cl)ccc1OC(F)F)c1cccnc1`, the inhibition was -0.25%.

Regarding `CC(=O)c1cnc(SCC(=O)O)nc1C`, the inhibition was -4%.

Regarding `CCC1(C)Cc2c(sc3nc(SC)nc(N)c23)CO1` (stereo not given), the inhibition is -1.88%.

Consider `COC(=O)C(C(=O)Nc1cccc(Cl)c1C)C1CCCC1` (stereo not given), for which the inhibition is 5.62%.

Regarding `Cc1cc(N2CCN(C)CC2)nc2ccc(NC(=S)N3CCOCC3)cc12`, the inhibition was 6.76%.

For `c1ccc(-c2ccccc2OCCN2CCCCC2)cc1`, the inhibition was 22.3% (active).

As to `Cc1cccc2cc(CN(Cc3cccs3)C(=S)NCc3ccco3)c(=O)[nH]c12`, the inhibition was -4.05%.

As for `COc1ccccc1N1CCN(C(=O)CN(Cc2ccc(Cl)cc2)S(C)(=O)=O)CC1`, the inhibition was 20.4% (active).

As to `Cc1ccc(N2C(=O)C3N=NN(CC(=O)N4N=C(c5cccc6ccccc56)CC4c4ccccc4)C3C2=O)cc1` (stereo not given), the inhibition is 20.5% (active).

As to `CCOC(=O)N1CCN(C(=S)Nc2ccc(C)cc2C)CC1`, the inhibition is 3.77%.

With `COc1ccc(C2CC(=O)Nc3sc(=N)c4c(N)c(C#N)c(N)nc4c32)cc1OC` (stereo not given), the inhibition is 60.1% (active).

As to `COC(=O)CSc1nc(C2CC2)nc2ccccc12`, the inhibition was 3.03%.

As for `Cc1ccccc1Nc1scc(-c2ccc(Br)cc2)[n+]1-c1ccccc1C`, the inhibition is 31.6% (active).

With `O=C(c1ccccc1)c1ccc(OCC(O)CN2CCCC2)cc1` (stereo not given), the inhibition is 20.8% (active).

With `CCOc1cccc(OCCCOc2cccc3cccnc23)c1`, the inhibition is 1.99%.

`CCCSc1nc(NCc2ccco2)c2c3c(sc2n1)COC(C)(CC)C3` (stereo not given): the inhibition was 30.4% (active).

Consider `Cc1cc(Oc2ccc(Cl)cc2)nc(SCC(=O)c2ccccc2)n1`, for which the inhibition is 44.4% (active).

For `COC(=O)c1ccc(C2C(Oc3ccccc3C)C(=O)N2CCc2ccc(OC)c(OC)c2)cc1` (stereo not given), the inhibition was 8.91%.

Consider `CC1CN(CCCOc2ccccc2-c2ccccc2)CC(C)O1` (stereo not given), for which the inhibition was 24.5% (active).

In the case of `c1ccc(Nc2nc(N3CCOCC3)c3ccccc3n2)cc1`, the inhibition is 3.28%.

Regarding `COc1ccc(OC)c(NC(=O)CSc2nc3cccnc3n2C)c1`, the inhibition was 10.8%.

For `O=C(NCCCN1CCOCC1)c1cnn2c(-c3ccccc3)cc(-c3ccccc3)nc12`, the inhibition is 30.1% (active).

Consider `Cc1nc(Cl)c2oc3ccccc3c2n1`, for which the inhibition is 3.46%.

As for `O=C1C(=O)N(c2ccccc2)c2ccccc21`, the inhibition was 7.08%.

Regarding `COc1ccc(NC(=O)CSc2nc(N)c(-c3ccccc3)c(=O)[nH]2)cc1`, the inhibition is 7.14%.

`CCCCc1c(O)nc2n(c1=O)CCS2`: the inhibition is 20.6% (active).

In the case of `O=c1oc2c(CN3CCCCC3)c(O)ccc2c2c1CCCCC2`, the inhibition was 6.84%.

For `CCCC(=O)Nc1nc2ccc(NC(=O)c3cccnc3)cc2s1`, the inhibition was 2.46%.

For the compound `Cc1cccc(C)c1OCC(O)CN1CCCCC1` (stereo not given), the inhibition was 6.39%.

Regarding `COc1ccc(/C(=N\O)c2nccc3cc(OC)c(OC)cc23)cc1OC`, the inhibition is 5.85%.

Regarding `O=C(CSc1nnnn1-c1ccc2c(c1)CCC2)Nc1ccc2c(c1)OCCO2`, the inhibition is 6.81%.

Turning to `COC(=O)c1cc(C(=O)CSc2nc(C)cc(C)n2)ccc1O`, the inhibition is -2.7%.

Consider `CC[C@H](C)[C@@H](C(=O)N1CCNCC1)n1cc([C@@H](N)Cc2ccc(O)cc2)nn1`, for which the inhibition was 4.22%.

With `CN1CCN(CCCCOc2ccccc2-c2ccccc2)CC1`, the inhibition was 12.9%.

For `O=C(CN1CCN(c2ncc(C(F)(F)F)cc2Cl)CC1)Nc1ccc2c(c1)OCO2`, the inhibition was 23.8% (active).

For `N=c1n(CCc2ccccc2)c2ccccc2n1Cc1ccccc1F`, the inhibition is 24.2% (active).

On to `COC(=O)C1=C(Nc2ccc(OC)cc2)C=C(C)C(C(=O)OC)C1c1ccc(C)cc1` (stereo not given), for which the inhibition was 14.2%.

Consider `COc1ccc(-c2cc(C(=O)n3cnc4ccccc43)c3ccccc3n2)cc1`, for which the inhibition was 26.2% (active).

For `CC1CCc2c(sc3nc4n(c(=O)c23)CCS4)C1` (stereo not given), the inhibition is -3.28%.

For `COc1ccc(Cc2nnc(N/N=C/c3ccccc3O)[nH]c2=O)cc1OC`, the inhibition was 7.54%.

As to `CC(NC(=O)COC(=O)C1CCN(S(=O)(=O)c2ccccc2C(F)(F)F)CC1)c1ccccc1` (stereo not given), the inhibition was -0.58%.

`C=C(C)Cn1c(SCC(=O)NCc2ccco2)nc2sc3c(c2c1=O)CCC3`: the inhibition was 8.57%.
